Scp-1 inhibitor – inhibitors of human Scp-1 phosphatase; Recombinant Scp1, phosphopeptide, malachite green phosphate absorbance; inhibition, % at 20 µM; actives 0.88% (n = 340,000);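 active = inhibition above about 50% at 20 µM, limit read from the data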;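 note: plate controls were DMSO wells with enzyme for no effect and wells lacking enzyme for full effect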
Target sequence (Q9GZU7 76-261 limits assumed): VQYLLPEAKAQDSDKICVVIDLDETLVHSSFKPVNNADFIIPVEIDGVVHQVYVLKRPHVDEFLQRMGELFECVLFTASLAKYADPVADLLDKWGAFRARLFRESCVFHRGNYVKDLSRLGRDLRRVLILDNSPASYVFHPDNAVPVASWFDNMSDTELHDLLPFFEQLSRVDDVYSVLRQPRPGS
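assay system = SCP-1 phosphatase catalytic domain, residues 76-261 | buffer or medium = 50 mM Tris acetate pH 5.5, 0.005% Tween-20, 10 mM MgCl2 | incubation = enzyme reaction 45 min at room temperature, colour 5 min, stabilisation 30 min | signal = Phosphate-binding colour reagent, absorbance read at 630 nm | measure = % inhibition at 20 µM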
LMPTP block – blocks human LMPTP phosphatase | P24666 | recombinant LMPTP-A, OMFP fluorogenic substrate, fluorescence intensity | inhibition, % at 20 µM | actives 0.22% (n = 360,000);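 active = compounds that cut the enzyme signal by at least half of the control window in the single-dose screen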;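 note: plate controls were DMSO wells with enzyme plus substrate for no effect and substrate without enzyme for full effect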
Target sequence (P24666 whole entry, looked up): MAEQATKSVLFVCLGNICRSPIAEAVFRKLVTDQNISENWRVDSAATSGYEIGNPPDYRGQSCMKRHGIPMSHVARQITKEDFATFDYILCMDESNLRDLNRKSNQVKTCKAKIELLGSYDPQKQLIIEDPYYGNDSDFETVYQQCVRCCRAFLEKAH
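Buffer or medium: Bis-Tris pH 6.0, DTT, detergent; Assay system: LMPTP-A enzyme; Quantity: 0.625 nM enzyme; Detection: endpoint fluorescence intensity; Times: 50 min dark incubation at room temperature; Controls: substrate-only low control, DMSO enzyme-plus-substrate high control; Doses: single 20 µM dose; Read-out: percent inhibition versus substrate-only and uninhibited controls; Reagent: 400 µM OMFP.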
NadD block – inhibitors of Staphylococcus aureus NadD; purified NadD enzyme, colorimetric absorbance read-out; inhibition, % at 20 µM; actives 0.78% (n = 360,000); in the data active = inhibition above about 26%
SUMO1 PPI mod – modulators of human SUMO1-mediated protein-protein interactions | SUMO1 binding to a labelled peptide, TR-FRET, 1 h | inhibition, % at 20 µM | actives 0.33% (n = 360,000); in the data active = inhibition above about 37%
Target sequence (P63165 whole entry, looked up): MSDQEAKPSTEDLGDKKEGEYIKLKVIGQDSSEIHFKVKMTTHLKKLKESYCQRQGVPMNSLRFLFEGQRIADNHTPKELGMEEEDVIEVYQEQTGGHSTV
DNMT1 inh – inhibitors of human DNMT1; P26358; DNMT1 molecular beacon, Hinp1I cleavage, fluorescence; inhibition (reported as % activation of signal), % at 10 µM; actives 0.83% (n = 360,000); AID 588458; in the data active = inhibition above about 50%
STEP block – blocks human striatal-enriched tyrosine phosphatase; P54829; recombinant STEP, OMFP fluorogenic substrate, fluorescence; inhibition, % at 20 µM; actives 0.25% (n = 360,000); AID 588621;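 active = inhibition at 20 µM, scaled per plate between control wells, above about 37%, limit read from the data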;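 note: 0% = DMSO with enzyme and substrate and 100% = substrate only without enzyme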
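Material: STEP (striatal-enriched tyrosine phosphatase) enzyme, cell-free; Compound dosing: 20 µM single dose in 1% DMSO; Technique: fluorescence read at 480 nm ex / 540 nm em; Times: reaction 20 min, ambient temperature; Medium: 50 mM Bis-Tris pH 6.0 with 2.5 mM DTT and 0.005% Tween 20; Also added: OMFP at 25 µM.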
DNMT1 interf DR – counter-screen for DNMT1 inhibitors: spectral interference, dose response. shares compounds with DNMT1 inh. molecular beacon fluorescence. IC50, µM. 200 tested, under 10 active; call rule not given here
DNMT1 inh conf – confirmation of human DNMT1 inhibitors | shares compounds with DNMT1 inh | DNMT1 molecular beacon HinP1I cleavage, fluorescence | actives 8% (n = 2,300) | inhibition, % at 10 µM;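 active = average inhibition of at least 30% in the single-concentration confirmation test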
Beacon interf – counter-screen for DNMT1 inhibitors: spectral interference | shares compounds with DNMT1 inh | DNMT1 molecular beacon spectral interference counterscreen, fluorescence 485/520 | activation (fluorescence interference), % at 10 µM | actives 1% (n = 2,300);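 active = activation of at least 30% at 10 µM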;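 note: DNMT1 catalytic domain with a HinP1I cleavage step and a FAM/dabcyl DNA beacon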
The depositor's hits bear a star; · = no result given. Most compounds without a hit are left out; they make up all but 2.3% or so of the library.

SMILES	Scp-1 inhibitor	LMPTP block	NadD block	SUMO1 PPI mod	DNMT1 inh	STEP block	DNMT1 inh conf	Beacon interf	others
O=C(Nc1ccc(O)c2c(=O)cc(-c3cccc(Cl)c3)oc12)c1ccccc1Cl	-8	1	9	0	54*	5	2	-2
O=C(CSc1ccc2nnc(-c3cccnc3)n2n1)Nc1ccccc1F	·	-1	5	-19	3	0	·	·
O=C(Nc1ccc(N2CCCC2)cc1)c1ccccc1F	-4	43	29	-1	72*	2	4	10
Cc1ccc(NC(=O)N2C3CCCC2CC(NC(=O)C2CC2)C3)cc1 (configuration not stated)	-9	0	-6	10	-1	-2	·	·
Clc1ccc(Oc2ncnc3oc(-c4ccccc4)cc23)cc1	-3	0	5	12	56*	3	2	4
CCOC(=O)/C=c1\s/c(=C\c2c(OC)ccc3ccccc23)c(=O)n1CC(=O)NCC1CCCO1 (configuration not stated)	-4	2	-8	-7	-6	0	·	·
COc1ccc(C(CC(=O)N2CCOCC2)c2c(OC)cc(OC)c3c(-c4ccccc4)cc(=O)oc23)cc1 (configuration not stated)	35	5	4	-4	74*	0	3	-2
O=C(Nc1ccc2c(c1)OCCO2)C(c1ccccc1)n1c(=O)c(-c2cc3ccccc3[nH]2)nc2ccccc21 (configuration not stated)	·	4	·	0	·	·	·	·
C=C/C(C)=C/C[C@H]1C(=C)CCC2[C@](C)(C(=O)O)CCC[C@@]21C (some centres not stated)	12	2	15	14	89*	-1	2	-7
O=C(Nc1ccc(Oc2ccccc2)cc1)c1csc(COCCO)n1	·	0	-4	5	64*	0	1	3
CCOC1=C2CN(S(=O)(=O)c3ccc(C)cc3)[C@@H](c3cccc4ccccc34)C[C@H]2[C@H]2C(=O)N(c3ccccc3)C(=O)[C@H]2C1	·	0	11	1	-5	2	·	·
CN(C)CCN(C(=O)/C=C/c1cccs1)c1nc2c(F)cc(F)cc2s1	1	0	14	1	58*	-4	3	2
C=CCNC(=O)[C@H]1N2C(=O)c3ccccc3C2SC1(C)C (some centres not stated)	-12	-3	-7	0	0	2	·	·
Cc1cccc(NC(=O)CNC(=O)CSc2ncccn2)c1C	-5	0	-2	23	3	-4	·	·
CC1CCN(C(=O)C(C)NCc2ccc(F)cc2)CC1 (configuration not stated)	-10	-1	-8	-4	3	-1	·	·
CCOC(=O)c1c(C)[nH]c(C(=O)OCC(=O)N2CCc3ccccc32)c1C	-5	0	1	1	62*	-2	4	0
Cc1ccc(NC(=O)C(=O)NN)cc1	-4	-2	-2	5	75*	-3	3	-1
O=C(c1coc(=O)c(Br)c1)N1CCC(C(O)(c2ccccc2)c2ccccc2)CC1	-13	-1	-6	-7	-2	1	·	·
COc1ccc(C(CNC(=O)COc2ccccc2C#N)N2CCOCC2)cc1 (configuration not stated)	-6	1	2	-3	104*	-1	6	8
C[C@H](CO)N1C[C@H](C)[C@@H](CN(C)S(=O)(=O)c2cn(C)cn2)Oc2ccc(NS(=O)(=O)c3ccccc3)cc2C1=O	4	0	2	2	-8	1	·	·
CCOC(=O)/C=c1/s/c(=C/c2ccc3cc(OC)ccc3c2)c(=O)n1CC(=O)NCC1CCCO1 (configuration not stated)	-7	2	-6	-3	54*	-7	2	-2
Cc1csc(NC(=O)c2cccs2)n1	-7	0	-6	-2	1	2	·	·
CN(C)CC1CCC/C(=C\c2ccc(OC(=O)/C=C/c3ccc(Cl)c(Cl)c3)cc2)C1=O (configuration not stated)	1	2	2	19	50*	-1	4	0
CCOC(=O)N1CCN(C(=O)c2cn(CC)c3ccc(S(=O)(=O)N4CCOCC4)cc3c2=O)CC1	2	0	-2	-4	1	1	·	·
CCCCN(CCCC)C(=S)NC(=O)c1ccccc1Cl	-17	-1	-1	-1	-1	1	·	·
SMILES	Scp-1 inhibitor	LMPTP block	NadD block	SUMO1 PPI mod	DNMT1 inh	STEP block	DNMT1 inh conf	Beacon interf	others
CCOc1cc(C2C3=C(CC(C)(C)CC3=O)N(CCCOC)C3=C2C(=O)CC(C)(C)C3)ccc1OC	-1	-4	-2	-9	-1	0	·	·
Cc1ccc(C)c(Cn2nnc3c(=O)[nH]c(C(=O)NCc4ccco4)nc32)c1	-2	0	14	8	52*	2	11	3
COc1ccc(/C=C(\NC(=O)c2ccccc2Cl)C(=O)NCCCC(=O)O)cc1	-7	-1	-3	1	-1	-2	·	·
Cc1cccc(-n2cnc(C(=O)NNC(=S)Nc3ccc(Cl)cc3)c2)n1	-4	1	-1	11	-4	4	·	·
COc1ccc(Cl)cc1NC(=O)c1cccc([N+](=O)[O-])c1O	-13	0	-1	-8	66*	2	1	0
CCOC(=O)/C=c1\s/c(=C\c2ccc(C#N)cc2)c(=O)n1CC(=O)NCc1ccco1	-5	2	24	-7	50*	1	0	-4
Cc1cc2nc3c(=O)n(CCc4ccccc4)c(=O)[nH]c3nc2cc1N	8	-2	7	-36	63*	-60	65*	90*
O=C(O)c1ccc2c(c1)C(=O)/C(=C\c1ccco1)C2=O	54*	3	-2	5	80*	9	6	0
O=C(NCc1ccc2c(c1)OCO2)C1CCN(C(=O)Nc2ccc(Cl)cc2)CC1	-3	-1	1	0	75*	1	6	1
O=C1CCCC2=C1C(c1ccco1)Nc1ccc3ccccc3c12 (configuration not stated)	74*	12	12	15	103*	4	50*	-5	DNMT1 interf DR=>99
